The values that follow come from the RNAGym collection of RNA variant scans (doi:10.1126/science.aae0568).

This sample holds only a part of the variants without activity. A value given as a limit tells only on which side of the number the result lay.

To fix the notation:
B1: tRNA (parent)
chain: GUUCCGUUGGCGUAAUGGUAACGCGUCUCCCUCCUAAGGAGAAGACUGCGGGUUCGAGUCCCGUACGGAACG

Variants of B1 are the subject of this series. Put plainly: yeast fitness relative to wild type (ratio to wild type); higher = fitter; tRNA-Arg(CCU), competitive growth, 37 C, YPD. In a few lines: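 Changes in genotype frequencies gave Darwinian fitness relative to wild type. Frequencies were read by 100-nucleotide paired-end sequencing of gene amplicons before and after pooled Saccharomyces cerevisiae strains, carrying tRNA-Arg(CCU) gene variants at the native locus, were competed in YPD at 37°C for 24 hours in six replicates. A genotype was kept only with ≥ 100 starting reads, and estimates < 0.5 were set to 0.5.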
On to U8C C22U U53A, for which the yeast fitness is not above 0.5. Turning to U8C A14G U32A, the yeast fitness came to 0.538. In the case of U8C G23U A42G C60A it was not above 0.5.

Regarding U8A G18A C30A U32A U35G A65C, the yeast fitness is not above 0.5. As to U8A G38A, the yeast fitness came to 0.652. As to U8C A65U A69C, the yeast fitness turned out to be 0.615.

Turning to U8C C30G C31G C66U, the yeast fitness was not above 0.5. As for U8A U47C A57C U64C, the yeast fitness was not above 0.5.

U8C C22U A69C: the yeast fitness worked out at 0.505. As for U8C A15C, the yeast fitness worked out at 0.848. Turning to U8C G44C C60G, the yeast fitness stood at 0.53. The result for U8A U32G A37G G63U A70U reads not above 0.5. In the case of U8C A21U U53G A57C it was not above 0.5; in that of U8C G38A G52A, not above 0.5; in that of U8C A21G A42G, 0.675. For the variant U8C G9A U13G C62U, the yeast fitness was not above 0.5. In the case of U8A G18C C24A U32C it was 0.607; in that of U8C C46U, 1.03; in that of U8C C46A, 1.01.

Regarding U8C G25C G38A G58A C60U C62U, the yeast fitness is not above 0.5.

With U8C C11U C34G, the yeast fitness was not above 0.5. For U8C A20U C29U C30G A37G G44A, the yeast fitness was not above 0.5. As to U8C C29A A37G, the yeast fitness came out at 0.616. Turning to U8C A45C C66U, the yeast fitness was found to be 0.626. In the case of U8C A14C G18A C31U A45G, the yeast fitness is not above 0.5. On to U8C A14C C27G C46G A65G, for which the yeast fitness is not above 0.5. In the case of U8A G52A G56C it was 0.841.

Turning to U8C G67C, the yeast fitness was 0.953.

As to U8C G67A, the yeast fitness was determined as 0.85. In the case of U8C G44A C55U it was not above 0.5. The result for U8C A21U C34A A40C G68C reads not above 0.5. The result for U8C C11G G58U reads not above 0.5. On to U8C U13A C22G C24G A36U A40C G51C, for which the yeast fitness was not above 0.5.

U8A G48A: the yeast fitness was found to be 0.666.

As for U8A G23C G51C C62G, the yeast fitness was determined as 0.727. For U8C A21U G67C A69U, the yeast fitness is not above 0.5. The result for U8C G9A A42G reads 0.514. Consider U8C G9C C49U, for which the yeast fitness was not above 0.5. In the case of U8C A40C C55G it was not above 0.5; in that of U8A G25C A37C, not above 0.5; in that of U8C A15C A45C, 0.674.

Take U8A G52C: the yeast fitness is not above 0.5. For the variant U8C A45U A65U, the yeast fitness amounted to 0.709. In the case of U8C G23A C30U C55A, the yeast fitness is not above 0.5. For the variant U8C G25C C33A, the yeast fitness is not above 0.5. The result for U8A G18A C34U A42C reads not above 0.5. In the case of U8C U13A A65G it was 0.716; in that of U8C C22G C27U C49U U64C, not above 0.5; in that of U8C C60A, 0.737. In the case of U8A G18C C24A C29U U32C it was not above 0.5; in that of U8C C30A C31U U54C, not above 0.5; in that of U8C C22A A36C G63A G67C, not above 0.5. For U8A G39C A70C, the yeast fitness was found to be 0.751. In the case of U8C C27A A40G C46G C62G it was not above 0.5; in that of U8C C27U C34G, not above 0.5; in that of U8C G12A U19C C34G C66U A69U, not above 0.5. U8C G10C A42G A43G C55U: the yeast fitness was determined as 0.724. In the case of U8A G23C C61U, the yeast fitness worked out at 0.575.

As for U8C G38C U64A C66U, the yeast fitness is not above 0.5. In the case of U8A G18A U32C it was not above 0.5; in that of U8C C46U G52A, not above 0.5. In the case of U8C C22G U47C U53G it was not above 0.5.

Consider U8A G25C U35A, for which the yeast fitness is not above 0.5. As for U8C A21G A69C, the yeast fitness turned out to be 0.761. In the case of U8C G12A C31G A40C A45C G48C it was not above 0.5. As for U8C G17A G41C U64A A65C, the yeast fitness was not above 0.5.

On to U8C C49G A57G, for which the yeast fitness turned out to be 0.531.

Consider U8C A20C G51A, for which the yeast fitness is not above 0.5.

Regarding U8A G25A A40C C46U, the yeast fitness is 0.598. As to U8C A20U A57G, the yeast fitness was not above 0.5. With U8C C11U, the yeast fitness was 1.02. With U8C C11A, the yeast fitness was 0.698. On to U8C C11G, for which the yeast fitness was 0.686. The result for U8C A20G C34G C66U reads 0.696; that for U8C G17A A70U, not above 0.5; that for U8C C29A A65C C66G, not above 0.5. Turning to U8A G58A, the yeast fitness was determined as 0.771. In the case of U8A U13A A14C G56C it was not above 0.5; in that of U8C C27U A40G G44A C62A, not above 0.5; in that of U8C G51A C62A, not above 0.5.

Regarding U8C A40C C62G, the yeast fitness was not above 0.5. The result for U8C C11U A21G reads 0.7; that for U8C C31U, 1.07.

Take U8A G25C A37C A65C: the yeast fitness was not above 0.5.

For U8C G18A A45U G67C, the yeast fitness is 0.552.

For the variant U8C C22U C34A, the yeast fitness was 0.952.

Take U8C G18C A21C C61U C66U: the yeast fitness was not above 0.5.

Consider U8C G12A G18A A45C, for which the yeast fitness is not above 0.5.

Regarding U8C A15C A21U, the yeast fitness was not above 0.5. On to U8C C30G, for which the yeast fitness came out at 0.674. As to U8C C30U, the yeast fitness came to 0.935.

Regarding U8C C30A, the yeast fitness is 0.948. In the case of U8C A20G A65G G68A it was not above 0.5. With U8C A14U C22G C30U U54C, the yeast fitness is not above 0.5. In the case of U8C A15U U28A C33G it was not above 0.5; in that of U8C G25A A37C G68U, not above 0.5. In the case of U8C C31A A42G A43G G68C it was 0.559; in that of U8A U19C A36U, not above 0.5; in that of U8C A69C, 0.991. As for U8C A69U, the yeast fitness came to 0.933. In the case of U8C C30G C31G C55U it was not above 0.5.

On to U8A G18C C27U G51C C55A C62U A65U A69U, for which the yeast fitness turned out to be 0.647. The result for U8C A42G G68A reads 0.63; that for U8C U19A A40U, 0.581.

As to U8A G25C A37C C66U, the yeast fitness was not above 0.5. In the case of U8C G10A U35A it was not above 0.5; in that of U8C C29G A37G G67C, 0.573; in that of U8A U28A C66U, not above 0.5.

Consider U8C C22U C29U, for which the yeast fitness is not above 0.5. In the case of U8C C33A C55G A69C, the yeast fitness is not above 0.5. In the case of U8C A14U C22G C30U it was 0.581. The result for U8A G18A G67U A69C reads not above 0.5. In the case of U8C C27U C31A it was 0.56; in that of U8C A70C, 0.922; in that of U8C G12A A45U G48A, not above 0.5. Consider U8A U13C C66U, for which the yeast fitness turned out to be 0.607. In the case of U8A G18A it was 0.578; in that of U8C C24G C55A, not above 0.5.

U8C: the yeast fitness was 1.03.

On to U8C G18C A20U C49G, for which the yeast fitness is not above 0.5. Take U8C A21U U32A C49U C55U: the yeast fitness was not above 0.5.

For U8C U16C C24U U28C U47A C55U, the yeast fitness is not above 0.5. In the case of U8A U13A A14C U16A G63A G67A it was not above 0.5; in that of U8C C27G G39C, not above 0.5.

In the case of U8C A65C, the yeast fitness is 0.964. In the case of U8C A65G it was 0.929; in that of U8C C22G C55G, not above 0.5; in that of U8C U16A A21U C24G G48C, not above 0.5. In the case of U8C C24A C46G G63A it was 0.597; in that of U8C C27U C31A C55A G56A, 0.579; in that of U8A G44A U64C C66A, not above 0.5. The result for U8C C33U reads 0.728. On to U8C C34G, for which the yeast fitness came to 0.574. The result for U8C G23A C34A A42U C46A A57C reads not above 0.5. The result for U8C G9A C22U C30A C49A C55A C62U C66U reads not above 0.5. As to U8C A43C, the yeast fitness stood at 0.939.

For U8C A15C C27U A45C, the yeast fitness was not above 0.5. The result for U8C G39C U47C C60A C61G A69U reads not above 0.5. In the case of U8C C27U U32A C66U G67C it was not above 0.5; in that of U8A U32G A36C U47G, not above 0.5.

On to U8A G18C G41A, for which the yeast fitness is not above 0.5. In the case of U8C C46G G67A it was 0.674; in that of U8A U47A C60A, not above 0.5; in that of U8C G23A G44C A45U C49A, not above 0.5. The result for U8C G12A C29G U47C reads not above 0.5; that for U8C A45U C49U, 0.714; that for U8C A14C C33A C46A, not above 0.5. In the case of U8C A15U C22U A40C G48C U54C C62U it was 0.557; in that of U8A U28A C31G C60A, not above 0.5. As to U8C A42G A70C, the yeast fitness is not above 0.5.

Take U8C C22U C30U C33U A45C: the yeast fitness was not above 0.5.

As to U8C G9A A20C G68C, the yeast fitness is 0.527. In the case of U8A G18C C24A U32C U64C A65G, the yeast fitness is not above 0.5. As for U8C A20G C34G A37G G44A, the yeast fitness was 0.627. The result for U8A G51A reads 0.63.

Consider U8C C33U A36C A43G A57U, for which the yeast fitness is not above 0.5. Take U8C A42G G51U A57U: the yeast fitness was not above 0.5. The result for U8C U19A A40C G44C G48C U53G reads not above 0.5. For U8C G10C C46U C66U, the yeast fitness was not above 0.5.

In the case of U8A U19C A21C C66U, the yeast fitness was not above 0.5. Consider U8A G41A A69U, for which the yeast fitness was not above 0.5. As to U8C A45G, the yeast fitness stood at 0.906. The result for U8C C66G reads 0.75.

For the variant U8C C66U, the yeast fitness was 0.892. The result for U8C C66A reads 0.687. In the case of U8C G25A A36C A70G it was 0.624; in that of U8C C34A C61G G68C, not above 0.5.
